Assay results from ChEMBL document CHEMBL3098102, “1,2,3-Triazole-derived naphthalimides as a novel type of potential antimicrobial agents: synthesis, antimicrobial activity, interaction with calf thymus DNA and human serum albumin” (Bioorg Med Chem Lett, 2014).
In brackets after ≈: the same amount, converted by molar mass. Activity calls are given as the source filed them. The calls are words filed in the database; no cut-off is given here.

Experiments:
[1] = test system: DNA; test: Competitive binding affinity to calf thymus DNA at 0.25 to 2 x 10^-5 mol/L by UV spectroscopy in presence of neutral red; type: nucleic-acid assay; settings: Bos taurus
[2] = test system: DNA; test: Binding affinity to calf thymus DNA by UV-vis spectroscopy; type: nucleic-acid assay; settings: Bos taurus
In short: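 UV-vis absorption spectra of calf thymus DNA recorded with increasing concentrations of test compound. The DNA band at 260 nm was monitored for changes in intensity and wavelength.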

[3] = test system: Aspergillus flavus; test: Ratio of fluconazole MIC to compound MIC for Aspergillus flavus after 24 hrs by two-fold serial dilution method; type: functional
[4] = test system: Pseudomonas aeruginosa; test: Antimicrobial activity against Pseudomonas aeruginosa after 24 hrs by two-fold serial dilution method; type: functional
In short: (§1)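 MIC read by broth microdilution in microdilution plates.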

[5] = Antimicrobial activity against Bacillus proteus after 24 hrs by two-fold serial dilution method; type: functional; in short: as §1
[6] = test system: Staphylococcus aureus; test: Antimicrobial activity against methicillin-resistant Staphylococcus aureus N315 after 24 hrs by two-fold serial dilution method; type: functional; settings: N315, 24 h
[7] = test system: Micrococcus luteus; test: Antimicrobial activity against Micrococcus luteus ATCC 4698 after 24 hrs by two-fold serial dilution method; type: functional; settings: ATCC 4698, 24 h
[8] = test system: Bacillus subtilis; test: Antimicrobial activity against Bacillus subtilis after 24 hrs by two-fold serial dilution method; type: functional; in short: as §1
[9] = test system: Staphylococcus aureus; test: Antimicrobial activity against Staphylococcus aureus ATCC 25923 after 24 hrs by two-fold serial dilution method; type: functional; settings: ATCC 25923, 24 h
[10] = test system: Shigella dysenteriae; test: Antimicrobial activity against Shigella dysenteriae after 24 hrs by two-fold serial dilution method; type: functional
[11] = test system: Aspergillus flavus; test: Antimicrobial activity against Aspergillus flavus after 24 hrs by two-fold serial dilution method; type: functional; in short: as §1
[12] = test system: Saccharomyces cerevisiae; test: Antimicrobial activity against Saccharomyces cerevisiae by two-fold serial dilution method; type: functional; in short: as §1
[13] = test system: Escherichia coli; test: Antimicrobial activity against Escherichia coli DH52 after 24 hrs by two-fold serial dilution method; type: functional; settings: DH52, 24 h
[14] = test system: Candida albicans; test: Antimicrobial activity against Candida albicans after 24 hrs by two-fold serial dilution method; type: functional; in short: as §1
[15] = test system: Escherichia coli; test: Ratio of chloromycin MIC to compound MIC for Escherichia coli DH52 after 24 hrs by two-fold serial dilution method; type: functional

Row | Compound | Activity [1] | K [2] [×10⁴ L/mol] | Ratio [3] | MIC [4] [µg/mL] | MIC [5] [µg/mL] | MIC [6] [µg/mL] | MIC [7] [µg/mL] | MIC [8] [µg/mL] | MIC [9] [µg/mL] | MIC [10] [µg/mL] | MIC [11] [µg/mL] | MIC [12] [µg/mL] | MIC [13] [µg/mL] | MIC [14] [µg/mL] | Ratio [15]
1 | O=C1c2cccc3c(Br)ccc(c23)C(=O)N1N(Cc1cn(Cc2ccc(Cl)c(Cl)c2)nn1)Cc1cn(Cc2ccc(Cl)c(Cl)c2)nn1 | Active | 2.34 |  |  |  |  |  |  |  |  |  |  |  |  | 
2 | CCCCCCCCn1cc(CN(Cc2cn(CCCCCCCC)nn2)N2C(=O)c3cccc4c(Br)ccc(c34)C2=O)nn1.Cl.Cl |  |  | 16 | 512 | 512 | > 512 | > 512 | > 512 | > 512 | > 512 | 16 | > 512 | 512 | > 512 | 
3 | CCCCCCCCn1cc(CN(Cc2cn(CCCCCCCC)nn2)N2C(=O)c3cccc4c(Br)ccc(c34)C2=O)nn1 |  |  | 16 | 512 (≈ 756 µM) | > 512 | > 512 | > 512 | > 512 | > 512 | > 512 | 16 (≈ 23.6 µM) | > 512 | 512 (≈ 756 µM) | > 512 | 
4 | O=C1c2cccc3c(Br)ccc(c23)C(=O)N1N(Cc1cn(Cc2cccc(Cl)c2)nn1)Cc1cn(Cc2cccc(Cl)c2)nn1 |  |  |  | 64 (≈ 91.1 µM) | > 512 | > 512 | > 512 | 256 (≈ 364 µM) | 256 (≈ 364 µM) | > 512 | > 512 | 64 (≈ 91.1 µM) | 2 (≈ 2.85 µM) | 64 (≈ 91.1 µM) | 2
